What was measured:
pancreatic cancer cells = details: ref: our previous studies; cited from earlier work
[1] = Stock solution stability at room temperature; type: physicochemical; details: room temperature (25°C), 24 h; 324 and 3240 ng/mL
Summary of the method: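 Stock solutions of analyte and internal standard, at 324 and 3240 ng/mL, tested fresh and after storage at 25°C. Tested at 6, 12 and 24 h after preparation, using the same extraction and C18 HPLC-DAD (295 nm) procedure.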

[2] = Bench-top stability in mouse plasma and tissue homogenates at 25°C; type: in vitro ADME; details: plasma and most tissue homogenates except for liver
mouse plasma proteins = assay: Plasma protein binding by micro-ultrafiltration; type: in vitro ADME; details: 37°C, 1 h
Summary of the method: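 Mouse plasma spiked at 324 and 3240 ng/mL and held at 37°C for 1 h; PBS used as control matrix. Micro-ultrafiltration by centrifugation at 2000g until dry. Filtrate (free, F) and unfiltered solution (total, T) each assayed in triplicate by HPLC, and filter-bound amount (X) also measured. Percent bound = [(T−F−X)/T]×100.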

[3] = Homogenization stability in mouse tissues; type: in vitro ADME; details: homogenized
Summary of the method: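 Compound at 324 and 3240 ng/mL injected into equal weights of blank mouse tissue, kept inside the organ. Tissue homogenized in two volumes (v/w) PBS on ice, extracted at once by methanol precipitation and analysed immediately. Analysis by C18 HPLC-DAD at 295 nm. Recovery given as percent of initial concentration.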

[4] = Short- and long-term stability in mouse plasma; type: in vitro ADME; details: for compound remaining intact in mouse plasma: 4°C
Summary of the method: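 Mouse plasma spiked at 324 and 3240 ng/mL, analysed in duplicate. Short-term storage at 37°C (2, 4, 6, 8, 12, 24 h) or 4°C (4, 8, 12, 24 h); long-term storage at −80°C for 2–8 weeks. Samples then methanol-extracted and analysed by HPLC-DAD. Results given as percent of freshly prepared samples.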

Freeze–thaw stability = type: in vitro ADME
Summary of the method: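 Samples at 324 and 3240 ng/mL, run in triplicate. Each cycle was 24 h at −20°C, then unassisted thawing at room temperature, then refreezing; three cycles in total. Samples then extracted with methanol (0.04% formic acid) on ice and analysed by reversed-phase HPLC-DAD at 295 nm. Final concentration expressed as percent of initial.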

[5] = type: in vivo, female nu/nu mice
Summary of the method: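 Nude mice carrying subcutaneous MIAPaCa-2 xenografts (1 × 10^7 cells, left inguinal) were dosed once with 40 mg/kg i.p. when tumours reached 100 mg, n=3 per group. Vehicle was PEG400–EtOH–saline (57.1:14.3:28.6). Retro-orbital plasma and necropsy tissues taken at 0–24 h. Urine and feces collected over 24 h in metabolic cages. Tissues homogenized in PBS, methanol-extracted and measured by HPLC-DAD.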

tumor growth = details: 40 mg/kg intraperitoneal; ref: our previous studies; cited from earlier work
[6] = tested on: hepatic microsomal S9 fractions from CD2F1 mice; assay: S9 metabolism in vitro; type: in vitro ADME; details: mouse S9, 60 min incubation, 37°C
Summary of the method: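 Hepatic S9 fraction from CD2F1 mice, containing phase I and II enzymes and cofactors, incubated with compound. Compound added as a 3240 ng/mL DMSO solution (not final concentration) into cold 100 mM Tris, pH 7.4. Duplicate portions taken at 0, 15, 30, 45 and 60 min and analysed for intact compound by HPLC, against a no-S9 control.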

[7] = Nonspecific binding to container surface; type: physicochemical, mouse
Summary of the method: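 Sequential transfer test. Plasma or tissue homogenate spiked at 324 or 3240 ng/mL was poured, without a pipette, through four identical clean tubes in turn. Solution stood 5–20 min at room temperature in each donor tube for adsorption. 100 μL taken from each tube and measured by the same extraction and HPLC-DAD method.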

[8] = female, nu/nu, mouse, plasma, intraperitoneal, 40 mg/kg

In the case of `COc1ccc2[nH]c3c(-c4cccc5ccccc45)nccc3c2c1` [SP-141, 6-methoxy-1-(naphthalen-1-yl)-9H-pyrido[3,4-b]indole], the “effective level against pancreatic cancer cells in vitro” value (pancreatic cancer cells) is listed as “submicromolar”, the stock solution stability [1] is listed as “unchanged” and the bench-top stability [2] is listed as “relatively stable”. For the same molecule, the “bound to proteins in mouse plasma” value (mouse plasma proteins; 324 ng/mL) was 57.23%, the “bound to proteins in mouse plasma” value (mouse plasma proteins; 3240 ng/mL) was 62.61% and the recovery at 324 ng/mL ([3]; blank brain tissue) was 91.3 ± 0.98%. It also gave a recovery at 3240 ng/mL ([3]; blank brain tissue) of 101 ± 1.45%, a recovery at 324 ng/mL ([3]; blank heart tissue) of 81.8 ± 4.47% and a recovery at 3240 ng/mL ([3]; blank heart tissue) of 86.6 ± 1.39%. For the same molecule, the recovery at 324 ng/mL ([3]; blank kidney tissue) was 82.5 ± 2.6%, the recovery at 3240 ng/mL ([3]; blank kidney tissue) was 87.8 ± 1.36% and the recovery at 324 ng/mL ([3]; blank liver tissue) was 86.7 ± 1.36%. The recovery at 3240 ng/mL ([3]; blank liver tissue) was 89.22 ± 0.77%, the recovery at 324 ng/mL ([3]; blank lung tissue) was 89 ± 1.57% and the recovery at 3240 ng/mL ([3]; blank lung tissue) was 93.3 ± 1.02%. For the same molecule, the recovery at 324 ng/mL ([3]; blank muscle tissue) was 97.18 ± 0.9%, the recovery at 3240 ng/mL ([3]; blank muscle tissue) was 97.5 ± 1.47% and the recovery at 324 ng/mL ([3]; blank spleen tissue) was 93 ± 5.2%. The recovery at 3240 ng/mL ([3]; blank spleen tissue) was 99.7 ± 1.15%, the recovery at 324 ng/mL ([3]; blank tumor tissue) was 99.61 ± 0.79% and the recovery at 3240 ng/mL ([3]; blank tumor tissue) was 99.12 ± 0.19%. For the same molecule, the “compound remaining intact in mouse plasma” value ([4]; 24 h, 324 ng/mL) was 95.9%, the “compound remaining intact in mouse plasma” value ([4]; 24 h, 3240 ng/mL) was 94.3% and the “compound remaining in mouse plasma” value ([4]; 37°C, 24 h, both 324 and 3240 ng/mL) was “more than 77%”. The “compound remaining in mouse plasma” value ([4]; −80°C, 8 weeks, 324 ng/mL) was 95.7%, the “compound remaining in mouse plasma” value ([4]; −80°C, 8 weeks, 3240 ng/mL) was 98.7% and the “percentage of remaining concentration after three freeze–thaw cycles” value (Freeze–thaw stability; 324 ng/mL) was 98.24 ± 0.69%. For the same molecule, the “percentage of remaining concentration after three freeze–thaw cycles” value (Freeze–thaw stability; 3240 ng/mL) was 97.44 ± 1.53%, the “order of highest overall concentrations in tissues” value ([5]; 40 mg/kg i.p. single dose) was “spleen > lungs > liver > kidney > brain > tumor > muscle > heart” and the concentration in plasma ([5]; 40 mg/kg i.p. single dose, 6 h) was “undetectable”. For the same molecule, the “detection in tumor tissue” value ([5]; 40 mg/kg i.p., 24 h after administration, low concentrations) was “could be detected”, the “excretion of parent compound in urine and feces” value ([5]; 40 mg/kg i.p., 24 h collection, data not shown) was “minimally excreted” and the half-life in plasma ([5]; 40 mg/kg i.p., tumor-bearing nude mice) was “short half-life”. The concentration at 10 min [5, 8] was ~3000 ng/mL, the concentration at 4 h [5, 8] was 200 ng/mL and the “effect on tumor growth in vivo” value (tumor growth) was “suppresses the tumor growth”. For the same molecule, the “host toxicity in vivo” value (tumor growth) was “no significant host toxicity”, the “compound metabolized by phase II components” value [6] was 18.8% and the “Recovery (%) ± SD (%), nonspecific binding” value (from here on “Recovery (%) ± SD (%)”) ([7]; Brain, 324 ng/mL) was 96.29 ± 2.54%. For the same molecule, the “Recovery (%) ± SD (%)” value ([7]; Brain, 3240 ng/mL) was 100.58 ± 0.81%, the “Recovery (%) ± SD (%)” value ([7]; Heart, 324 ng/mL) was 100.41 ± 0.27% and the “Recovery (%) ± SD (%)” value ([7]; Heart, 3240 ng/mL) was 98.82 ± 0.38%. The “Recovery (%) ± SD (%)” value ([7]; Kidney, 324 ng/mL) was 99.88 ± 3.11%, the “Recovery (%) ± SD (%)” value ([7]; Kidney, 3240 ng/mL) was 97.13 ± 1.04% and the “Recovery (%) ± SD (%)” value ([7]; Liver, 324 ng/mL) was 104.91 ± 6.65%. For the same molecule, the “Recovery (%) ± SD (%)” value ([7]; Liver, 3240 ng/mL) was 99.69 ± 1.38%, the “Recovery (%) ± SD (%)” value ([7]; Lungs, 324 ng/mL) was 96.64 ± 2.24% and the “Recovery (%) ± SD (%)” value ([7]; Lungs, 3240 ng/mL) was 99.99 ± 0.21%. For the same molecule, the “Recovery (%) ± SD (%)” value ([7]; Muscle, 324 ng/mL) was 101.12 ± 2.33%, the “Recovery (%) ± SD (%)” value ([7]; Muscle, 3240 ng/mL) was 99.19 ± 1.01% and the “Recovery (%) ± SD (%)” value ([7]; Plasma, 324 ng/mL) was 98.95 ± 1.49%. For the same molecule, the “Recovery (%) ± SD (%)” value ([7]; Plasma, 3240 ng/mL) was 100.49 ± 0.04%, the “Recovery (%) ± SD (%)” value ([7]; Spleen, 324 ng/mL) was 99.54 ± 2.10% and the “Recovery (%) ± SD (%)” value ([7]; Spleen, 3240 ng/mL) was 99.99 ± 0.22%. For the same molecule, the “Recovery (%) ± SD (%)” value ([7]; Tumor, 324 ng/mL) was 96.84 ± 2.30% and the “Recovery (%) ± SD (%)” value ([7]; Tumor, 3240 ng/mL) was 99.20 ± 0.57%.

For `COc1ccc2c(c1)[nH]c1c(-c3ccc4ccccc4c3)nccc12` [SP-157, 7-methoxy-1-(naphthalen-2-yl)-9H-pyrido[3,4-b]indole, reference compound], the stock solution stability [1] was “unchanged”.

Source: article PMC4710169 (Biomedical chromatography : BMC, 2014)
